Laboratory results taken from ChEMBL document CHEMBL3232933, “Pyrazole-5-carboxamides, novel inhibitors of receptor for advanced glycation end products (RAGE)” (Eur J Med Chem, 2014).
Calls of active or inactive are those of the source. No cut-off for these calls is given here.

What was measured:
[1] = target: T1, Advanced glycosylation end product-specific receptor (Homo sapiens, UniProt Q15109); assay: Inhibition of biotinylated human RAGE assessed as bound amyloid beta level at 20 uM after 60 mins by ELISA relative to control
Method in brief: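 Biotinylated human RAGE (1 µg), Aβ1-42 oligomers (aged in PBS for 24 h at 4 °C) and compound at a single fixed level were co-incubated in TBS-T with 2.5% BSA on streptavidin plates for 60 min at ambient temperature. Bound Aβ was detected with HRP-4G8, TMB and A450. % inhibition is given as mean ± SD of duplicate experiments.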

[2] = target: T1, Advanced glycosylation end product-specific receptor; assay: Inhibition of biotinylated human RAGE assessed as bound amyloid beta level after 60 mins by ELISA
[3] = system: Mus musculus; assay: Antialzheimer activity in ICR mouse injected with human amyloid beta (1 to 42) assessed as increase in human amyloid beta (1 to 42) level in plasma at 25 mg/kg, ip administered 20 mins prior to human amyloid beta (1 to 42) injection measured after 30 mins relative to control; type: functional; conditions: route intraperitoneal
Method in brief: (§1)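 Male ICR mice, 3 months old (25 g, n = 4), got one i.p. dose of 25 mg/kg or vehicle. After 20 min, human Aβ1-42 in PBS was injected into the tail vein and circulated for 30 min. Human Aβ was then measured in brain extracts and plasma. Values are means ± SD.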

[4] = system: Mus musculus; assay: Antialzheimer activity in ICR mouse injected with human amyloid beta (1 to 42) assessed as reduction of human amyloid beta (1 to 42) level in brain at 25 mg/kg, ip administered 20 mins prior to human amyloid beta (1 to 42) injection measured after 30 mins relative to control; type: functional; set-up: scale not given: the % may be the effect or the level left; conditions: route intraperitoneal; method in brief: as §1
[5] = AUC in Sprague-Dawley rat at 2 mg/kg, iv; type: ADME, organism-based; set-up: dose 2 mg/kg, route intravenous; conditions: plasma
[6] = Kinetic solubility of the compound in PBS at pH 7.4 by nephelometric analysis; type: physicochemical; conditions: read-out: Kinetic_solubility
Method in brief: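 Kinetic solubility was measured on the HCl salt, added from a DMSO stock, in triplicate experiments.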

T1 sequence (Q15109 whole entry): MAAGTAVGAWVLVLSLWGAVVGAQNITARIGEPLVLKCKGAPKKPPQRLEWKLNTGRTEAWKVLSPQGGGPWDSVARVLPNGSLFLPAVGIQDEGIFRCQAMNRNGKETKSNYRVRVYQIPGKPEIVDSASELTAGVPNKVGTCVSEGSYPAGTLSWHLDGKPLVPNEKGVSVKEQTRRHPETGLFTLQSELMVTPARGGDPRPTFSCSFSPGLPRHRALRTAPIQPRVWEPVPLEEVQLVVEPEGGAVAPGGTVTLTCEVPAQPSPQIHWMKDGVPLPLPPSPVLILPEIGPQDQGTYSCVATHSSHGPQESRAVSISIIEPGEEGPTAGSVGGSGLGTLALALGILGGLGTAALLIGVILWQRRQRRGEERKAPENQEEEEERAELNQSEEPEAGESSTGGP

Row | Compound | inhibition [1] | further results
1 | CCCCOc1cc(OCCCN(CC)CC)ccc1NC(=O)c1cc(-c2ccc(Oc3ccc(Cl)cc3)cc2)no1 | 32.1% | –
2 | CCCCOc1cc(OCCCN(CC)CC)ccc1NC(=O)c1cc(-c2ccc(Oc3ccc(F)cc3)cc2)nn1C [listing 1 of 2 here] | – | Activity [3]: 4.01%; Activity [4]: 37.86%; AUC [5]: 8560 ng·h/mL
3 | CCN(CC)CCOc1ccc(NC(=O)c2cc(-c3ccc(OC)cc3)nn2C)cc1 | 20.5% | –
4 | CCCCOc1cc(OCCCN(CC)CC)ccc1NC(=O)c1cc(-c2ccc(Oc3ccc(F)cc3)cc2)nn1C.Cl | – | solubility kinetic [6]: 80.3 µM
5 | CCCCOc1cc(OCCCN(CC)CC)ccc1NC(=O)c1cc(-c2ccc(Oc3ccc(Cl)cc3)cc2)n(CCCC)n1 | 36% | –
6 | CCCCOc1cc(OCCCN(CC)CC)ccc1NC(=O)c1cc(-c2ccc(OC)cc2)n[nH]1 | inactive | –
7 | CCCCOc1cc(OCCCN(CC)CC)ccc1NC(=O)c1cc(-c2ccc(Oc3ccc(Cl)cc3)cc2)n[nH]1 | inactive | –
8 | CCN(CC)CCCOc1ccc(NC(=O)c2cc(-c3ccc(OC)cc3)nn2C)cc1 | 20.5% | –
9 | CCCCn1nc(-c2ccc(Oc3ccc(Cl)cc3)cc2)cc1C(=O)Nc1ccc(OCCCN(CC)CC)cc1 | 41.4% | –
10 | CCN(CC)CCOc1ccc(NC(=O)c2cc(-c3ccc(Oc4ccc(Cl)cc4)cc3)nn2C)cc1 | 27% | –
11 | CCCCOc1cc(OCCCN(CC)CC)ccc1NC(=O)c1cc(-c2ccc(Oc3ccc(Cl)cc3)cc2)n(CCC)n1 | 45.7% | –
12 | CCN(CC)CCOc1cccc(Nc2nc(-c3ccc(Cl)cc3)cc(-c3ccc(Cl)cc3)n2)c1.Cl | – | solubility kinetic [6]: 16.5 µM
13 | CCCCOc1cc(OCCCN(CC)CC)ccc1NC(=O)c1cc(-c2ccc(OC3CCCCC3)cc2)nn1C | 76% | IC50 [2]: 2.5 µM
14 | CCN(CC)CCOc1cccc(Nc2nc(-c3ccc(Cl)cc3)cc(-c3ccc(Cl)cc3)n2)c1 | – | AUC [5]: 10600 ng·h/mL
15 | CCN(CC)CCCOc1ccc(NC(=O)c2cc(-c3ccc(Oc4ccc(Cl)cc4)cc3)nn2C)cc1 | 33.8% | –

Now from value to molecule, other results behind:

Row | inhibition [1] | Compound | further results
16 | 36.5% | CCCCOc1cc(OCCCN(CC)CC)ccc1NC(=O)c1cc(-c2ccc(Oc3ccc(OC)c(Cl)c3)cc2)nn1C | IC50 [2]: 5.3 µM
17 | 29.5% | CCCCOc1cc(OCCCN(CC)CC)ccc1NC(=O)c1cc(-c2ccc(Oc3ccccc3F)cc2)nn1C | –
18 | 77% | CCCCOc1cc(OCCCN(CC)CC)ccc1NC(=O)c1cc(-c2ccc(Oc3ccccc3)cc2)nn1C | IC50 [2]: 5.4 µM
19 | 49.7% | CCCCOc1cc(OCCCN(CC)CC)ccc1NC(=O)c1cc(-c2ccc(Oc3ccc(Cl)cc3)cc2)nn1C | –
20 | 44.7% | CCCCOc1cc(OCCCN(CC)CC)ccc1NC(=O)c1cc(-c2ccc(Oc3ccc(Cl)cc3)cc2)nn1CC | –
21 | 52.6% | CCCCOc1cc(OCCCN(CC)CC)ccc1NC(=O)c1cc(-c2ccc(Oc3ccccn3)cc2)nn1C | IC50 [2]: 18.9 µM
22 | 83.1% | CCCCOc1cc(OCCCN(CC)CC)ccc1NC(=O)c1cc(-c2ccc(Oc3ccc(C(F)(F)F)cc3)cc2)nn1C | IC50 [2]: 1.9 µM
23 | 34.1% | CCCCOc1cc(OCCCN(CC)CC)ccc1NC(=O)c1cc(-c2ccc(Oc3ccc(OC)c(F)c3)cc2)nn1C | –
24 | inactive | CCCCOc1cc(OCCCN(CC)CC)ccc1NC(=O)c1cc(-c2ccc(Oc3ccc(Cl)cc3)cc2)nn1CCCC | –
25 | 19.9% | CCCCOc1cc(OCCCN(CC)CC)ccc1NC(=O)c1cc(-c2ccc(Oc3ccc(F)c(F)c3)cc2)nn1C | –
26 | inactive | CCCCOc1cc(OCCCN(CC)CC)ccc1NC(=O)c1cc(-c2ccc(Oc3ccc(C(C)(C)C)cc3)cc2)nn1C | –
27 | 79.3% | CCCCOc1cc(OCCCN(CC)CC)ccc1NC(=O)c1cc(-c2ccc(Oc3ccc(F)cc3)cc2)nn1C [listing 2 of 2 here] | –
28 | 74.2% | CCCCOc1cc(OCCCN(CC)CC)ccc1NC(=O)c1cc(-c2ccc(Oc3ccc(OC)cc3)cc2)nn1C | IC50 [2]: 7.8 µM
29 | 44.6% | CCCCOc1cc(OCCCN(CC)CC)ccc1NC(=O)c1cc(-c2ccc(Oc3ccc(Cl)cc3)cc2)nn1CCC | –
30 | 37% | CCCCOc1cc(OCCCN(CC)CC)ccc1NC(=O)c1cc(-c2ccc(Oc3cccc(F)c3)cc2)nn1C | –
31 | 32.4% | CCCCOc1cc(OCCCN(CC)CC)ccc1NC(=O)c1cc(-c2ccc(OC)cc2)nn1C | –
